Reference: publication PMC4128068 (British Journal of Pharmacology, 2014)
Blank lines part the entries; values can stand above or below the compound they belong to.

Key:
[1] = target: T1, volume-sensitive outwardly rectifying Cl− conductance (VSORC) (Mus musculus, UniProt Q80WG5); format: cell-based; conditions: CFTR-expressing cells
T1 sequence (Q80WG5 1-810): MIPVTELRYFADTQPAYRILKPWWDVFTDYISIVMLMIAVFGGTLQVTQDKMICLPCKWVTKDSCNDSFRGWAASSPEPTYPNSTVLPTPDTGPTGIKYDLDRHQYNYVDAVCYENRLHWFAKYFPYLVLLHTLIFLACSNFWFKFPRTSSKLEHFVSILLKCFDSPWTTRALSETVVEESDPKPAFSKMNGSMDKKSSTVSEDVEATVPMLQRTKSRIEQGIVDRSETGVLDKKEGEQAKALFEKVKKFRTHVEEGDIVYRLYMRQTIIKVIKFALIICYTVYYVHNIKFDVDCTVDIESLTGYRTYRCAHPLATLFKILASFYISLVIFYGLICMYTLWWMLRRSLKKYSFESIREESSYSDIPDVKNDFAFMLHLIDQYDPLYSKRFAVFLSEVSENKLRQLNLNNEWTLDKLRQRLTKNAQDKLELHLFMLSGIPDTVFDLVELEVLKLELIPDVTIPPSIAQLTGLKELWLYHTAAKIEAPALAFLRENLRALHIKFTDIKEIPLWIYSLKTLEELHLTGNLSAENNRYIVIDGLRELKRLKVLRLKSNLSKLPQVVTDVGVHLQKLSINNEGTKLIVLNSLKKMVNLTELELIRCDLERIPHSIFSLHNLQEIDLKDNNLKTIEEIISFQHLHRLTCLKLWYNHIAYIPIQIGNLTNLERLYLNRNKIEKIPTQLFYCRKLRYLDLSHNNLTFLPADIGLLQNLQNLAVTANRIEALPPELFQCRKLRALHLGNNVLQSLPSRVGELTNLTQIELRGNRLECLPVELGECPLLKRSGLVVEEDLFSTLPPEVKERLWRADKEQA
Outline: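 Ruptured whole-cell patch clamp on kidney cells. Pipette: 140 mM NMDGCl, 10 HEPES pH 7.4, 5 EGTA, 5 MgATP. VSORC was activated by switching from a mannitol-containing NMDGCl bath (320–330 mOsm) to a mannitol-free one (285–290 mOsm). Test compound (0.5–10 µM) was perfused after 3–4 min. Cells were held at −40 mV with 400 ms steps from −100 to +100 mV. Slopes (−100 to −60 and +60 to +100 mV) were normalised to the hypotonic maximum; 5–6 cells.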

[2] = system: Ca2+-dependent Cl− conductance (CaCC); experiment: whole-cell patch-clamp, ionomycin-activated CaCC in CFTR-expressing kidney cells; format: cell-based, mouse
Outline: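 Ruptured whole-cell patch clamp on kidney cells, with the NMDGCl pipette solution (5 EGTA, 5 MgATP, pH 7.4). CaCC was activated with 2 µM ionomycin, and test compound (1, 5, 10 µM) was perfused once current peaked. Cells were held at −40 mV with 400 ms steps from −100 to +120 mV. Slopes (+60 to +120 mV) were normalised to the uninhibited maximum; 5–6 cells. IC50 came from Hill fits.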

[3] = system: kidney PCT cells (CFTR-expressing); experiment: MTT assay on CFTR-expressing cells; format: cell-based, mouse; conditions: 24 h
[4] = system: PS120 cells; experiment: MTT assay on non–CFTR-expressing cells; format: cell-based, hamster; conditions: 24 h
Outline: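 PS120 cells in 1% serum were exposed to increasing test compound concentrations for 24 h. They were then incubated 1 h with 0.5 mg mL−1 MTT in phenol red-free DMEM:F12 with 5% serum at 37°C. Cells were lysed in 10% SDS/0.01 N HCl overnight and OD read at 562 nm. Values were normalised to vehicle, means (SEM) of eight experiments.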

[5] = target: CFTR-like Cl− conductance (Mus musculus, UniProt P26361); format: cell-based
Outline: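 Ruptured whole-cell patch clamp on cultured kidney DCT cells. CFTR current activated with forskolin (1–10 µM); once fully developed (3–4 min), test compound was perfused at rising concentrations (0.5, 1, 5, 10 µM). Holding potential −40 mV; eleven 400-ms steps from −100 to +100 mV in +20 mV increments. Current read 350 ms after pulse onset; mean ±SEM of six to eight cells.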

[6] = system: kidney PCT cells (CFTR-expressing); experiment: LIVE/DEAD cell viability/cytotoxicity assay; format: cell-based, mouse; conditions: 24 h
Outline: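 Confluent mouse kidney PCT monolayers in 1% serum were exposed to the test compound (0.5–50 µM) for 24 h. Live cells were stained with calcein-AM (green) and dead cells with […] (red). Green and red pixels were quantified on three micrographs per well. Values were normalised to 100% live cells in controls, as means ±SEM of 3–6 experiments.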

[7] = system: shark 'CFTR-like' protein; conditions: 25 µM; oocyte expression system; ref Stahl et al., 2012; cited from earlier work
[8] = system: human CFTR; conditions: 20 µM; oocyte expression system; ref Stahl et al., 2012; cited from earlier work

Chain of CFTR-like Cl− conductance (P26361 whole entry, the tested form may be a part): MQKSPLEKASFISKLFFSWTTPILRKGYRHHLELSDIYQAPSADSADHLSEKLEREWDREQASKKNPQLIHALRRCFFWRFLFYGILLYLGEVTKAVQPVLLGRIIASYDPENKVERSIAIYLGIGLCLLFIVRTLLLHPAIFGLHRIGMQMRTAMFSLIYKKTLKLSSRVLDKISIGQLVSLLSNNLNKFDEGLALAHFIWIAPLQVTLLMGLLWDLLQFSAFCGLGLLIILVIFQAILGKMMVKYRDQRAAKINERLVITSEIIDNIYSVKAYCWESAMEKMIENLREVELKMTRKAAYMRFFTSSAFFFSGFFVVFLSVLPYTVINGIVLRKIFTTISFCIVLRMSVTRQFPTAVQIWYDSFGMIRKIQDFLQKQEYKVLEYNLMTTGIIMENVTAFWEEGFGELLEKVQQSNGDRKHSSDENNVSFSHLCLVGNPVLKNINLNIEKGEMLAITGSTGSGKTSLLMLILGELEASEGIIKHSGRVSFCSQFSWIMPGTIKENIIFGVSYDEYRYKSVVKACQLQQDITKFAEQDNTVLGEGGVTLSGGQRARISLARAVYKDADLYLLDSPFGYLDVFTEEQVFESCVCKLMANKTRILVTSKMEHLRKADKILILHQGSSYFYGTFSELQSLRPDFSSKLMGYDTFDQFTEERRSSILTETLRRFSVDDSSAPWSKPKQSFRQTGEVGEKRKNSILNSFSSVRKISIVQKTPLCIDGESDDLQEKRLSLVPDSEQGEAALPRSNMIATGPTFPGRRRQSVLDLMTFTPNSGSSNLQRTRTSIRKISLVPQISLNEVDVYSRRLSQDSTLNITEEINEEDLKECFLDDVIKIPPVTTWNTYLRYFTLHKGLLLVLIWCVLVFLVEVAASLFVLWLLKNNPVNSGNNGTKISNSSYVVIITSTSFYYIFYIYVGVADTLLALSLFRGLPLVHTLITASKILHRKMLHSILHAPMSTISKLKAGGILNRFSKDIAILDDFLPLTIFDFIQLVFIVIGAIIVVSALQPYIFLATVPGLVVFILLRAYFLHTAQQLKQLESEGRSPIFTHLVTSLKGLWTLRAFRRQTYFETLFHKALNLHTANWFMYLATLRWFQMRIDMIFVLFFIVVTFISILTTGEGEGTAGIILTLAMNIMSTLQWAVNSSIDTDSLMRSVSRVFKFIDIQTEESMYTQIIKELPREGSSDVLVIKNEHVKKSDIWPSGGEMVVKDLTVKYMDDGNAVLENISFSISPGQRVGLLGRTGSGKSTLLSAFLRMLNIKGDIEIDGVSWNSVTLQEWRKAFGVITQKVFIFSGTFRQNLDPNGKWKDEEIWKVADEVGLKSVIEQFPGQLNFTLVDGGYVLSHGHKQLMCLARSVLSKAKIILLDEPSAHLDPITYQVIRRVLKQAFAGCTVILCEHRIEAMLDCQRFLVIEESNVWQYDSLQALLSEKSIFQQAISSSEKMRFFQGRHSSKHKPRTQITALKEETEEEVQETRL

inhibition of the remaining fraction of the VSORC current ([1]; 100 µM, after CFTRinh-172): completely inhibited
Compound: O=C(O)c1cc([N+](=O)[O-])ccc1NCCCc1ccccc1 [NPPB, 5-nitro-2-(3-phenylpropylamino)-benzoic acid]

Compound: O=C(O)c1ccc(C=C2SC(=S)N(c3cccc(C(F)(F)F)c3)C2=O)cc1 [CFTRinh-172, 3-[(3-trifluoromethyl)phenyl]-5-[(4-carboxyphenyl)methylene]-2-thioxo-4-thiazolidinone]
inhibition of the CaCC ([2]; 5 µM): no noticeable inhibition
effect on the CaCC ([2]; up to 10 µM, ionomycin 2 µM): did not affect
effect on cell viability (MTT) ([3]; 20 µM and even 10 µM): marked effect
effect on cell viability (MTT) ([3]; 50 µM): dramatic decrease of the cell viability
concentration decreasing cell viability (MTT) [4]: 5 µM
inhibition of the CFTR conductance ([5]; 5 µM): full inhibition
concentration of maximal inhibition of the CFTR-like current ([5]; forskolin-activated, tested 0.5, 1, 5, 10 µM): 5 µM
effect on cell viability (live/dead labelling) ([6]; 50 µM): induced cell death
effect on cell viability (live/dead labelling) ([6]; 1 to 20 µM): no significant effect on cell viability
inhibition of VSORC ([1]; 10 µM, negative and positive potentials): ~50%
IC50 ([1]; read-out: IC50 towards VSORC-mediated Cl− currents, either at negative or positive potentials): 12 µM
effect on VSORC conductance ([1]; up to 1 µM): did not affect
inhibition of shark 'CFTR-like' protein [7]: 10%
inhibition of human CFTR [8]: ~50%
